{"source": "paper PMC10548513", "about": "(Chemical Science, 2023)", "key": {"HeLa cells [1]": {"test_system": "HeLa cells", "assay": "Peptide cytotoxicity, WST-8", "assay_type": "cell-based", "conditions": "24 h; for Cytotoxicity at 30 µM: peptide 30 µM; for Cytotoxicity at 10 µM: peptide 10 µM"}, "Huh-7-Luc cells": {"test_system": "Huh-7-Luc cells", "assay": "RNAi assay by luciferase assay, peptide/siRNA complexes", "assay_type": "cell-based, human", "conditions": "peptide/Luc-siRNA complex, N/P ratio 16, 48 h, n = 5", "how_it_was_run": "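Complexes of peptide with firefly GL3 luciferase siRNA, or scrambled-sequence control siRNA, were prepared at N/P 8 or 16. They were added to Huh-7 cells stably expressing luciferase and incubated for 48 h. Silencing was measured as loss of luminescence; n = 5, mean ± standard deviation.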"}, "HeLa cells [2]": {"test_system": "HeLa cells", "assay": "Luciferase reporter assay, transfection of pDNA with peptide/pDNA complexes", "assay_type": "cell-based", "conditions": "N/P ratio 16, 24 h", "how_it_was_run": "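Peptide/pDNA complexes were made with luciferase-encoding (rLuc) pDNA at an N/P charge ratio (peptide cationic residues to pDNA phosphate) of 8 or 16. They were added to HeLa cells for 24 h. Transfection was read as luminescence, given as RLU normalized to blank; n = 3, mean ± standard deviation.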"}, "[3]": {"assay": "Relative hydrophobicity by UPLC retention time", "assay_type": "physicochemical", "conditions": "comparison among stapled peptides st4-1–6 and st7-1–6 (Table S1)"}}, "note": "Positions of bridges follow the written chain, without caps; N, C: chain ends. Non-standard residues stand in square brackets, D forms with d. Residues, ends and D or L forms follow the SMILES beside them. No end group written: not given here. R8 = C=CCCCCCC[C@@](C)(N)C(=O)O; S5 = C=CCCC[C@](C)(N)C(=O)O"}
{"compound": "GIGKFLHSAKKFGKAFVGEIMNS-NH2 [Magainin 2, reference compound]", "values": [{"measurement": "Cytotoxicity at 30 µM", "setting": "HeLa cells [1]", "value": "did not exhibit cytotoxicity"}]}
{"compound": "CC[C@H](C)[C@H](NC(=O)CN)C(=O)N[C@@H](CCCNC(=N)N)C(=O)N[C@@H](CCCNC(=N)N)C(=O)N[C@@H](Cc1ccccc1)C(=O)N[C@@H](CC(C)C)C(=O)N[C@@H](CCCNC(=N)N)C(=O)N[C@]1(C)CCCCCCC=CCCC[C@@](C)(C(=O)N[C@@H](Cc2ccccc2)C(=O)N[C@@H](CCCNC(=N)N)C(N)=O)NC(=O)[C@H](CCCNC(=N)N)NC(=O)[C@H](C(C)C)NC(=O)[C@H](Cc2ccccc2)NC(=O)[C@H](CCCNC(=N)N)NC(=O)[C@H](CCCNC(=N)N)NC(=O)[C@H](C)NC1=O", "note": "[st7-5_R] (H-GIRRFLR[R8]ARRFVR[S5]FR-NH2; staple 8-15)", "values": [{"measurement": "Reduction of the luminescence signal (gene silencing) with Luc-siRNA", "setting": "Huh-7-Luc cells", "value": "~70", "unit": "%"}, {"measurement": "Transfection efficiency of pDNA relative to st7-5", "setting": "HeLa cells [2]", "value": "about 100 times"}, {"measurement": "Cytotoxicity at 10 µM", "setting": "HeLa cells [1]", "value": "did not show significant cytotoxicity"}]}
{"compound": "GIKKFLKSAKKFVKAFK-NH2 [Pep-1]", "values": [{"measurement": "Cytotoxicity at 30 µM", "setting": "HeLa cells [1]", "value": "did not exhibit cytotoxicity"}]}
{"compound": "CC[C@H](C)[C@H](NC(=O)CN)C(=O)N[C@@H](CCCCN)C(=O)N[C@@H](CCCCN)C(=O)N[C@@H](Cc1ccccc1)C(=O)N[C@@H](CC(C)C)C(=O)N[C@@H](CCCCN)C(=O)N[C@]1(C)CCCCCCC=CCCC[C@@](C)(C(=O)N[C@@H](Cc2ccccc2)C(=O)N[C@@H](CCCCN)C(N)=O)NC(=O)[C@H](CCCCN)NC(=O)[C@H](C(C)C)NC(=O)[C@H](Cc2ccccc2)NC(=O)[C@H](CCCCN)NC(=O)[C@H](CCCCN)NC(=O)[C@H](C)NC1=O", "note": "[st7-5] (H-GIKKFLK[R8]AKKFVK[S5]FK-NH2; staple 8-15)", "values": [{"measurement": "Relative hydrophobicity from UPLC retention times", "setting": "[3]", "value": "most hydrophobic"}, {"measurement": "Cytotoxicity at 10 µM", "setting": "HeLa cells [1]", "value": "did not show significant cytotoxicity"}]}
